The values that follow come from ChEMBL document CHEMBL1154901, “Quassidines A-D, bis-beta-carboline alkaloids from the stems of Picrasma quassioides” (J Nat Prod, 2010).

Data set [1] has as its system RAW264.7. The data set can be described thus: Antiinflammatory activity in mouse RAW264.7 assessed as inhibition LPS-induced nitric oxide production cells after 24 hrs. It counts as functional, cell-based. Particulars: RAW264.7, 24 h. Summed up: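 RAW 264.7 cells in RPMI 1640 with 10% heat-inactivated FBS, seeded at 5 × 10^5 cells/mL and cultured 1 h. Compound in DMSO was added at various concentrations together with LPS (final 1 µg/mL), then incubated 24 h. Supernatant nitrite was measured with Griess reagent (1% sulfanilamide in 5% H3PO4 plus 0.1% naphthylethylene diamine) at 540 nm. Inhibitory rate versus LPS-only wells.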

For data set [2], the system named is RAW264.7. Briefly: Antiinflammatory activity in mouse RAW264.7 cells assessed as inhibition of LPS-induced TNFalpha production by ELISA. It counts as functional, cell-based. The procedure, abridged:
(§1)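 RAW 264.7 cells in RPMI 1640, seeded at 5 × 10^5 cells/mL and cultured 1 h. Compound in DMSO was co-added with LPS (final 1 µg/mL). After 6 h culture, supernatant TNF-α and IL-6 were quantified with mouse ELISA kits. LPS-only and DMSO-only (no LPS) wells served as references.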

For data set [3], the system named is RAW264.7. The data set can be described thus: Antiinflammatory activity in mouse RAW264.7 cells assessed as inhibition of LPS-induced IL-6 production by ELISA. It counts as functional, cell-based. The procedure, abridged:
as §1

The subject of data set [4] is RAW264.7. Briefly: Cytotoxicity against mouse RAW264.7 cells after 24 hrs by MTT assay. It counts as cell-based. The conditions noted are these: raw264.7, 24 h. The procedure, abridged:
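RAW 264.7 macrophages seeded at 5 × 10^5 cells/mL in RPMI 1640 with 10% FBS. Compound in DMSO was added with LPS 1 µg/mL. Viability was read by MTT mitochondrial reduction colorimetric assay after 24 h exposure.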

With `COc1cccc2c1[nH]c1c(CCC(OC)c3nccc4c3[nH]c3ccccc34)ncc(OC)c12` (configuration not stated) [QUASSIDINE D], the IC50 in the data set with RAW264.7 [1], with RAW264.7 [2] and in the data set on RAW264.7 [3] was over 100 µM in each case.
For `COc1cccc2c1[nH]c1c(CCC(OC)C(=O)c3nccc4c3[nH]c3ccccc34)ncc(OC)c12` (configuration not stated) [PICRASIDINE C], the IC50 with RAW264.7 [1] is 89.9 µM; in the data set on RAW264.7 [2], over 100 µM; with RAW264.7 [3] it was over 100 µM.
For `COc1cccc2c1[nH]c1c([C@@H]3CC[C@H]3c3ncc(OC)c4c3[nH]c3ccccc34)ncc(OC)c12` [QUASSIDINE A], the IC50 was 89.4 µM with RAW264.7 [1], 88.4 µM in the data set on RAW264.7 [2] and over 100 µM in the data set with RAW264.7 [3].
On to `C[C@]12CCC(=O)C=C1CC[C@@H]1[C@@H]2[C@@H](O)C[C@@]2(C)[C@H]1CC[C@]2(O)C(=O)CO` [HYDROCORTISONE], for which the concentration for half-maximal inhibition (IC50) with RAW264.7 [2] turned out to be 85.6 µM.
Take `COc1cnc(CCC(O)c2nccc3c2[nH]c2ccccc23)c2[nH]c3ccccc3c12` (configuration not stated) [QUASSIDINE C]: the Activity entry in the data set on RAW264.7 [4] is “Toxic”.
Still for that read-out and setting: the same measure for `COc1cccc2c1[nH]c1c(CCC(O)c3nccc4c3[nH]c3ccccc34)ncc(OC)c12` (configuration not stated) [QUASSIDINE B]: “Toxic”.
